Converted amounts (≈) assume the structure as drawn. The source made the active and inactive calls. The rule behind the calls is not given here.
What was measured:
[1] = Aqueous solubility of compound; format: physicochemical; conditions: buffer
In short: (§1)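 Aqueous solubility measured over pH 1.0-6.8.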

[2] = molecular target: T1, Cytochrome P450 3A4 (Homo sapiens, UniProt P08684); assay: Inhibition of recombinant CYP3A4 expressed in insect microsomes after 45 mins in presence of BZR substrate; format: ADME, Microsome
T1 sequence (P08684 whole entry): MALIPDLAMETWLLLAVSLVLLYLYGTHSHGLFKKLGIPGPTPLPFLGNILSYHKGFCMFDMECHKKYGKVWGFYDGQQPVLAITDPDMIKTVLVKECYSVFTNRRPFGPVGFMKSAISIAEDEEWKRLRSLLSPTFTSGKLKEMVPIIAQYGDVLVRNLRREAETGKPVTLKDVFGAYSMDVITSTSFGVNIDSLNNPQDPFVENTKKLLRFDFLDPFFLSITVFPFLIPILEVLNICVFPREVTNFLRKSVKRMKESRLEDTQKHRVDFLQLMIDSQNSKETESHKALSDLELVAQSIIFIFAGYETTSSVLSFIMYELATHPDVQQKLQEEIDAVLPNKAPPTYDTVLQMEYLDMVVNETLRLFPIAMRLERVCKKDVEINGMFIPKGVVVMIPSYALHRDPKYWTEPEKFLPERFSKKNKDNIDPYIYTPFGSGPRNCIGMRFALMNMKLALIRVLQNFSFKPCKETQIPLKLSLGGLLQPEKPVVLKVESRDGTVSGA

[3] = molecular target: T2, Calcitonin gene-related peptide type 1 receptor (Homo sapiens, UniProt O60894+Q16602); assay: Displacement of [I125]CGRP from human CGRP receptor in SK-N-MC cells; format: cell-based
T2 sequence (Q16602 whole entry, one chain of several): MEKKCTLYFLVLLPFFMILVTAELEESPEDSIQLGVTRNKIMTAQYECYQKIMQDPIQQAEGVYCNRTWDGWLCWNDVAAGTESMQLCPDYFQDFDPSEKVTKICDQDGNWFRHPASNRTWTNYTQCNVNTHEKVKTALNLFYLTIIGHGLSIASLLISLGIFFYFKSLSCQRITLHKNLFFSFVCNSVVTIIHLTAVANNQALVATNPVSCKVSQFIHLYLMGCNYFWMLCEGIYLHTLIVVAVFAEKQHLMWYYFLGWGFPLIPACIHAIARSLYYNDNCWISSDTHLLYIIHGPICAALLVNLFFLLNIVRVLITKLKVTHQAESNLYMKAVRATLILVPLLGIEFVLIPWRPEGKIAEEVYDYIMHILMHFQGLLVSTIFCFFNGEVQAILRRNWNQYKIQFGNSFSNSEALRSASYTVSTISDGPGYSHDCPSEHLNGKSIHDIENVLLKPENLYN

[4] = molecular target: T1, Cytochrome P450 3A4; assay: Inhibition of recombinant CYP3A4 expressed in insect microsomes after 20 mins in presence of BFC substrate; format: ADME, Microsome
[5] = Aqueous solubility of compound at pH 5; format: physicochemical
[6] = Bioavailability in intratracheally dosed Sprague-Dawley rat; format: ADME, organism-based; conditions: in vivo, inhaled or intranasal
[7] = Bioavailability in sc dosed Sprague-Dawley rat in presence of PBS vehicle; format: ADME, organism-based; conditions: in vivo
[8] = system: Callithrix jacchus; assay: Inhibition of human alpha CGRP-induced increase in facial blood flow in marmoset at 0.03 mg/kg, sc after 15, 60 and 105 mins by laser Doppler flowmetry; format: functional, organism-based; set-up: dose 0.03 mg/kg
In short: (§2)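 Anesthetised marmosets received hRCGRP 10 µg/kg IV at 45 min intervals (-30, 15, 60 and 105 min); antagonist given SC at 0 min (dose range 0.003-0.03 mg/kg), vehicle-treated group run in parallel. Facial blood flow increase after each CGRP challenge read by laser Doppler flowmetry; plasma drug levels sampled at the 15 min test time.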

[9] = molecular target: Cytochrome P450 2C9 (Homo sapiens, UniProt P11712); assay: Inhibition of human recombinant CYP2C9 expressed in insect microsomes
Cytochrome P450 2C9, sequence (P11712 whole entry): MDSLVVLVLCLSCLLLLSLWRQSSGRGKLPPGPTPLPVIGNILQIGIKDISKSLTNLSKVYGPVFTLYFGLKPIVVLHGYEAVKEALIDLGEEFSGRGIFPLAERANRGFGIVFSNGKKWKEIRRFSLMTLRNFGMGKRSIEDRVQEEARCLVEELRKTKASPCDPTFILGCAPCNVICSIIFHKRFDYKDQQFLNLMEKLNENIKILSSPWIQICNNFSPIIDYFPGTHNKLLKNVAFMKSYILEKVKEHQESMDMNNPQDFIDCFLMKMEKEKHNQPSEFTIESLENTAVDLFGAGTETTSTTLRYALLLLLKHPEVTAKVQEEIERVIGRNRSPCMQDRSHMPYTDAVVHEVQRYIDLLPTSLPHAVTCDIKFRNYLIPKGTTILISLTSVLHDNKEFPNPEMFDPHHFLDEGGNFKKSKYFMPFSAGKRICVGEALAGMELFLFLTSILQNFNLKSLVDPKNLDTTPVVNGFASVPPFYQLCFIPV

[10] = system: Oryctolagus cuniculus; assay: Cmax in New Zealand white rabbit at 0.5 mg/kg, iv; format: ADME, organism-based; set-up: dose 0.5 mg/kg, route intravenous; conditions: in vivo
In short: (§3)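 Rabbits given an iv dose of 0.5 mg/kg as the reference leg for intranasal dosing. Clearance, Vss and terminal half-life were derived from the plasma concentration-time profile.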

[11] = Displacement of [I125]AM from adrenomedullin 2 receptor expressed in CHO cells; format: cell-based
[12] = Volume of distribution at steady state in New Zealand white rabbit at 0.5 mg/kg, iv; format: ADME, organism-based, Oryctolagus cuniculus; set-up: dose 0.5 mg/kg, route intravenous; conditions: in vivo, read-out: Vdss; in short: as §3
[13] = Total AUC in New Zealand white rabbit at 0.3 mg/kg, intranasally; format: ADME, organism-based, Oryctolagus cuniculus; set-up: time AUCmax, route nasal, dose 0.3 mg/kg; conditions: in vivo, inhaled or intranasal
In short: (§4)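 Rabbits dosed intranasally by spraying a solution into the nasal cavity. Plasma concentrations followed for up to 24 h. Bioavailability was calculated against an iv leg given at 0.5 mg/kg.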

[14] = molecular target: T3, Calcitonin receptor (Homo sapiens, UniProt P30988); assay: Displacement of [125I]calcitonin from calcitonin receptor in human T47D cells; format: cell-based
T3 sequence (P30988 whole entry): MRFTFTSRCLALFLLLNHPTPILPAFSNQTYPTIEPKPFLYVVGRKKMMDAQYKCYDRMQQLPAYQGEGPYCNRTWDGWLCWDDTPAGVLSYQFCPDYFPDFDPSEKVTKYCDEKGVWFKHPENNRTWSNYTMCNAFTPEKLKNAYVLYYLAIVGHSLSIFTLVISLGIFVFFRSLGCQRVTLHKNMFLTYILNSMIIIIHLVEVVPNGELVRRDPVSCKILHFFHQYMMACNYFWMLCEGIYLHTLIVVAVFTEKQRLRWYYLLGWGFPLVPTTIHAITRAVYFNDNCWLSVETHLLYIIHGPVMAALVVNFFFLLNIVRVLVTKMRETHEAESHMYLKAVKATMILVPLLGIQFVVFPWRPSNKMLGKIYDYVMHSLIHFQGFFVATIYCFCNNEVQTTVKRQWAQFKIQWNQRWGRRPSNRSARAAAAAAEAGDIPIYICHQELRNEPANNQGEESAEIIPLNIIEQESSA

[15] = Displacement of [I125]CGRP from marmoset CGRP receptor; set-up: species or system Callithrix jacchus
[16] = system: Oryctolagus cuniculus; assay: Total AUC in New Zealand white rabbit at 0.1 mg/kg, intranasally; format: ADME, organism-based; set-up: route nasal, time AUCmax, dose 0.1 mg/kg; conditions: in vivo, inhaled_or_intranasal; in short: as §4
[17] = Tmax in New Zealand white rabbit at 0.5 mg/kg, iv; format: ADME, organism-based, Oryctolagus cuniculus; set-up: dose 0.5 mg/kg, route intravenous; conditions: in vivo; in short: as §3
[18] = Fraction unbound in human serum at 10 uM; format: ADME, cell-free
In short: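 Serum protein binding measured in vitro with compound at 10 µM.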

[19] = system: Callithrix jacchus; assay: Inhibition of human alpha CGRP-induced increase in facial blood flow in marmoset at 0.01 mg/kg, sc after 60 and 105 mins by laser Doppler flowmetry; format: functional, organism-based; set-up: dose 0.01 mg/kg; in short: as §2
[20] = Ex vivo inhibition of human alpha CGRP-induced artery dilation in human intracranial artery preincubated for 30 mins; format: functional
In short: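 Wire-mounted human intracranial artery rings were preincubated 30 min with a single antagonist concentration (0.1-30 nM). They were then contracted with 10 mM K+ and given increasing hαCGRP to full relaxation. The CGRP curve shift was analysed by Schild analysis.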

[21] = Bioavailability in sc dosed cynomolgus monkey; format: ADME, organism-based, Macaca fascicularis; conditions: in vivo
In short: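 Cynomolgus monkeys dosed subcutaneously in PG:D5W vehicle to determine bioavailability.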

[22] = Drug level in New Zealand white rabbit after 24 hrs; format: ADME, organism-based, Oryctolagus cuniculus; conditions: in vivo, read-out: Drug uptake
In short: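 Plasma level of drug in rabbits measured 24 h after intranasal dosing of a sprayed solution.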

[23] = molecular target: Calcitonin gene-related peptide type 1 receptor (Rattus norvegicus, UniProt Q63118+Q9JJ74); assay: Displacement of [I125]CGRP from rat CGRP receptor
Calcitonin gene-related peptide type 1 receptor (Rattus norvegicus, UniProt Q63118+Q9JJ74), sequence (Q63118 whole entry, one chain of several): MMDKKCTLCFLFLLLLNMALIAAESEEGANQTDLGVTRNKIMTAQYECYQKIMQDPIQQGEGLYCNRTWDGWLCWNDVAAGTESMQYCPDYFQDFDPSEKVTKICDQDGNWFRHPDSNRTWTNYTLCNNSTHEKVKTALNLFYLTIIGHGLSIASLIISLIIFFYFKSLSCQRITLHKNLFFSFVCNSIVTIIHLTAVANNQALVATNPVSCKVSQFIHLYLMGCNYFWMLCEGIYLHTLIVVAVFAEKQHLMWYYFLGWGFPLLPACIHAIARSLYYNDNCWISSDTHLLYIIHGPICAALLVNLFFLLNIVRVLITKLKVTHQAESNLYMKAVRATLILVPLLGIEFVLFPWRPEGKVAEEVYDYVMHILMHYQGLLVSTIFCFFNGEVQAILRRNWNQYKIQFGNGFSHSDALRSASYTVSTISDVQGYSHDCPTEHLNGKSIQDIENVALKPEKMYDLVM

[24] = Cmax in New Zealand white rabbit at 1.0 mg/kg, intranasally; conditions: in vivo, inhaled or intranasal
[25] = Half life in New Zealand white rabbit at 0.5 mg/kg, iv; format: ADME, organism-based, Oryctolagus cuniculus; set-up: dose 0.5 mg/kg, route intravenous; conditions: in vivo; in short: as §3
[26] = system: Oryctolagus cuniculus; assay: Total AUC in New Zealand white rabbit at 0.5 mg/kg, iv; format: ADME, organism-based; set-up: dose 0.5 mg/kg, route intravenous, time AUCmax; conditions: in vivo; in short: as §3
[27] = Displacement of [I125]AMY from amylin 1 receptor expressed in CHO cells; format: cell-based
[28] = Displacement of [I125]AMY from amylin 3 receptor expressed in CHO cells; format: cell-based
[29] = system: Callithrix jacchus; assay: Inhibition of human alpha CGRP-induced increase in facial blood flow in marmoset at 0.003 mg/kg, sc by laser Doppler flowmetry; format: functional, organism-based; set-up: dose 0.003 mg/kg
In short: (§5)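 Anesthetized marmosets received iv hαCGRP (10 µg/kg) at -30, 15, 60 and 105 min. Antagonist was given sc at 0 min. Facial blood flow changes were measured by laser Doppler flowmetry and compared with vehicle-treated animals.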

[30] = Bioavailability in sc dosed Sprague-Dawley rat in presence of PG:D5W vehicle; format: ADME, organism-based; conditions: in vivo
In short: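 Rats dosed subcutaneously in PG:D5W vehicle to determine bioavailability.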

[31] = Clearance in New Zealand white rabbit at 0.5 mg/kg, iv; format: ADME, organism-based, Oryctolagus cuniculus; set-up: dose 0.5 mg/kg, route intravenous; conditions: in vivo; in short: as §3
[32] = Cmax in New Zealand white rabbit at 0.3 mg/kg, intranasally; format: ADME, organism-based, Oryctolagus cuniculus; set-up: route nasal, dose 0.3 mg/kg; conditions: in vivo, inhaled or intranasal; in short: as §4
[33] = Intrinsic permeability across human Caco-2 cells; format: ADME, cell-based; conditions: read-out: IP
[34] = Oral bioavailability in cynomolgus monkey; format: ADME, organism-based, Macaca fascicularis; conditions: in vivo
[35] = molecular target: Cytochrome P450 2C19 (Homo sapiens, UniProt P33261); assay: Inhibition of human recombinant CYP2C19 expressed in insect microsomes
Cytochrome P450 2C19, sequence (P33261 whole entry): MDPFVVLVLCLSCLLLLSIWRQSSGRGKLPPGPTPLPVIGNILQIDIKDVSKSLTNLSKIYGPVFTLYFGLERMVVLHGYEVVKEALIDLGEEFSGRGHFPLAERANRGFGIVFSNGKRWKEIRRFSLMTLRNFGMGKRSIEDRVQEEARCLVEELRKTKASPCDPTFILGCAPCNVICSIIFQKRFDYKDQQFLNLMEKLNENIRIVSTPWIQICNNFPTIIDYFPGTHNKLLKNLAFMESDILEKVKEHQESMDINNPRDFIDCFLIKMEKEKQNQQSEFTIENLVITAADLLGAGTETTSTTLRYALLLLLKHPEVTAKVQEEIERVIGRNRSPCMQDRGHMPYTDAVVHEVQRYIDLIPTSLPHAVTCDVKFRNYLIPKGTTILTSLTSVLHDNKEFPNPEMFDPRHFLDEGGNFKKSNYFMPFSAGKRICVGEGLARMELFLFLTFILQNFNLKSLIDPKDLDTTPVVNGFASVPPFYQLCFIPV

[36] = molecular target: T2, Calcitonin gene-related peptide type 1 receptor; assay: Antagonist activity at human CGRP receptor in SK-N-MC cells assessed as inhibition of CGRP-stimulated cAMP production
[37] = Tmax in New Zealand white rabbit at 0.3 mg/kg, intranasally; format: ADME, organism-based, Oryctolagus cuniculus; set-up: dose 0.3 mg/kg; conditions: in vivo, inhaled or intranasal; in short: as §4
[38] = Tmax in New Zealand white rabbit at 0.1 mg/kg, intranasally; format: ADME, organism-based, Oryctolagus cuniculus; set-up: dose 0.1 mg/kg; conditions: in vivo, inhaled or intranasal; in short: as §4
[39] = Bioavailability in New Zealand white rabbit at 0.3 mg/kg, intranasally; format: ADME, organism-based, Oryctolagus cuniculus; conditions: in vivo, inhaled or intranasal; in short: as §4
[40] = Aqueous solubility of compound at pH 1 to 6.8; format: physicochemical; in short: as §1
[41] = Oral bioavailability in Sprague-Dawley rat; format: ADME, organism-based; conditions: in vivo
[42] = Displacement of [I125]AM from adrenomedullin 1 receptor expressed in CHO cells; format: cell-based
[43] = system: Oryctolagus cuniculus; assay: Bioavailability in New Zealand white rabbit at 0.1 mg/kg, intranasally; format: ADME, organism-based; conditions: in vivo, inhaled_or_intranasal, 1.0 mg/kg, in the assay text read “1.0 mg/kg” for “0.1 mg/kg”; in short: as §4
[44] = Ex vivo effect on basal artery tension in human coronary artery assessed as contractility; format: functional, tissue-based
In short: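 Contractility was measured in wire-mounted ex vivo human artery rings at up to 10 µM compound. Serotonin (10 µM) was added at the end of each session to give maximal contraction.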

[45] = Ex vivo reversal of human alpha CGRP-induced artery dilation in human intracranial artery; format: functional
In short: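 Human intracranial artery rings were wire-mounted on a force transducer and contracted with 10 mM KCl. They were then fully dilated with 1 nM hαCGRP. Antagonist was added cumulatively in half-log increments to reverse the dilation.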

[46] = system: Callithrix jacchus; assay: Inhibition of human alpha CGRP-induced increase in facial blood flow in marmoset at 0.01 mg/kg, sc after 15 mins by laser Doppler flowmetry; format: functional, organism-based; set-up: dose 0.01 mg/kg; in short: as §5

O=C(N[C@H](Cc1csc2ccccc12)C(=O)N1CCC(N2CCCCC2)CC1)N1CCC(N2Cc3ccccc3NC2=O)CC1
Activity [1]: Not Active | IC50 [2]: 84 nM | Ki [3]: 0.55 nM | IC50 [4]: 870 nM

Cc1cc(C[C@@H](NC(=O)N2CCC(N3Cc4ccccc4NC3=O)CC2)C(=O)N2CCC(N3CCCCC3)CC2)cc2cn[nH]c12
Ki [3]: 0.01 nM | solubility [5]: 15 mg/mL (≈ 23.9 mM)

O=C(N[C@H](Cc1ccc2[nH]ncc2c1)C(=O)N1CCC(N2CCCCC2)CC1)N1CCC(N2Cc3ccccc3NC2=O)CC1
Activity [1]: Not Active | IC50 [2]: 4000 nM | IC50 [4]: > 40000 nM

Cc1cc(C[C@@H](NC(=O)N2CCC(N3Cc4cccc(F)c4NC3=O)CC2)C(=O)N2CCC(N3CCCCC3)CC2)cc2cn[nH]c12
bioavailability [6]: 73% | bioavailability [7]: 43% | Activity [8]: Active | IC50 [9]: > 40000 nM | Cmax [10]: 8.2 µM | Ki [11]: > 5000 nM | Vd [12]: 2.7 L/kg | AUC [13]: 360 nM·h | Ki [14]: > 5000 nM | Ki [15]: 0.078 nM | AUC [16]: 1300 nM·h | Tmax [17]: 1.98 min | fraction unbound at 10 µM [18]: 0.35 | Activity [19]: Active | Kb [20]: 0.028 nM | bioavailability [21]: 76% | concentration at 24 h [22]: > 0.01 µM | Ki [23]: > 1000 nM | Cmax [24]: 1.2 µM | half-life [25]: 660 min | AUC [26]: 1100 nM·h | Ki [3]: 0.0128 nM | Ki [27]: > 500 nM | Ki [28]: > 5000 nM | Activity [29]: inactive | bioavailability [30]: 81% | clearance [31]: 0.78 L/h/kg | Cmax [32]: 0.36 µM | Papp [33]: < 15 nm/s | bioavailability [34]: ≤ 0.3% | IC50 [35]: > 40000 nM | EC50 [36]: 0.0345 nM | Tmax [37]: 10.2 min | Tmax [38]: 10.2 min | bioavailability [39]: 55.2% | solubility [40]: > 500 mg/mL | bioavailability [41]: ≤ 0.3% | Ki [42]: > 5000 nM | F [43]: 59% | EC50 [44]: 311 nM | EC50 [45]: 0.06 nM | Activity [46]: inactive

Source: ChEMBL document CHEMBL1156565, “Discovery of (R)-4-(8-fluoro-2-oxo-1,2-dihydroquinazolin-3(4H)-yl)-N-(3-(7-methyl-1H-indazol-5-yl)-1-oxo-1-(4-(piperidin-1-yl)piperidin-1-yl)propan-2-yl)piperidine-1-carboxamide (BMS-694153): a potent antagonist of the human calcitonin gene-related peptide receptor for migraine with rapid and …” (J Med Chem, 2008)
